Test results reported in ChEMBL document CHEMBL4513216, “Probing the Open Global Health Chemical Diversity Library for Multistage-Active Starting Points for Next-Generation Antimalarials” (ACS Infect Dis, 2020).

Assay: Toxicity liver stage against HepG2, at 10uM
Format: cell-based
Parameters: test concentration 10 uM, cell line HepG2-A16-CD81EGFP
Conditions: human, HepG2-A16-CD81EGFP cells; read-out: INHIBITION
Summary of the method: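 Uninfected HepG2-A16-CD81EGFP cells, 3 × 10^3 per well, 1536-well, plated on prespotted compound at 10 μM final, parasite-free screening media added to match infected plates; puromycin 10 μM positive, DMSO 0.5% negative; run in parallel with 48 h PbLuc assay at 37 °C, 5% CO2; viability by CellTiter-Glo luminescence, normalized to controls.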

Row | Structure (SMILES) | cytotoxicity at 10 µM [%]
1 | CC1=N[C@@]2(CC[C@@H]3CN(C(=O)NC(C)C)C[C@@H]32)C(=O)N1CC(C)C | 7.74
2 | O=C(Nc1ccc(-c2csnn2)cc1)N1CC[C@H](O)C1 | -4.62
3 | Cc1cc(N(C)C)nc(C2(C)CCCN2C(=O)c2cnccn2)n1 (stereo not drawn) | -1.19
4 | O=C(CSCC1CC1)N1C[C@H]2CC[C@@H](C1)N(Cc1ccccn1)C2=O | 5
5 | Cc1nc(C)n(CC2CCCN(CCOc3cccc(C#N)c3)C2)n1 (stereo not drawn) | -6.53
6 | COC1COC2(CCN(Cc3ccco3)CC2)C1 (stereo not drawn) | 8.62
7 | CCC(C)N(C)C(=O)Nc1ccc(N2CCSCC2)cc1C (stereo not drawn) | -12.5
8 | COc1ccc(C(=O)N(CCO)Cc2ccccc2)c(OC)n1 | 3.33
9 | Cc1cccc(C)c1NC(=O)CCNC(=O)c1ccoc1 | 3.03
10 | CN(Cc1nnc(-c2cccs2)o1)C(C(N)=O)c1cccc(F)c1 (stereo not drawn) | 13.7
11 | Cc1cnc(N2CCC3(CCCCN3C)C2)nc1 (stereo not drawn) | 3.29
12 | Cc1ccc(CNCC2CNc3cc(C)nn3C2)cn1 (stereo not drawn) | -7.07
13 | COC(C)Cc1nc(-c2cnn3c(C)cc(C)nc23)no1 (stereo not drawn) | -8.11
14 | Cc1ccsc1CN1CCn2c(COc3cccnc3)cnc2C1C (stereo not drawn) | -99.4
15 | Cc1csc(N2CCCN(C(=O)c3c(C)noc3C)CC2)n1 | -10.6
16 | Cc1ccc(C(C)N(C)C(=O)c2ccc(=O)n(C)c2)s1 (stereo not drawn) | -4.27
17 | Cc1cccc(CN2CCCC3(Cc4ccccc4CNC3=O)C2)n1 (stereo not drawn) | 5.37
18 | Cc1ccc(C(=O)N2CCC3(CCC(=O)N(CCCO)C3)CC2)c(O)c1 | 7.4
19 | Clc1ccc2cccnc2c1CN1CCCC1Cn1cncn1 (stereo not drawn) | 3.91
20 | Cc1nccn1C1CCCN(C(=O)c2ccc3c(c2)NC(=O)CO3)C1 (stereo not drawn) | -11.5
21 | Cc1ccc2c(c1)c(CNC(=O)C1CCN(C(=O)C3CC3)CC1)nn2C | -0.687
22 | Cc1cccc(C(=O)N2CCCCC2c2ccc(CN(C)C)cc2)c1 (stereo not drawn) | -0.909
23 | CCc1ccccc1C(=O)N1CCN(S(C)(=O)=O)[C@@H](C)C1 | -8.72

Row | Structure (SMILES) | cytotoxicity at 10 µM [%]
24 | COCCCC1(CO)CCCN(CCOC)C1 (stereo not drawn) | -1.87
25 | CN1CCCC(N(C)S(=O)(=O)c2cccc3ncccc23)C1 (stereo not drawn) | -6.46
26 | Cn1ncc2c(NC3CCSC3)nc(-c3ccncc3)nc21 (stereo not drawn) | 21.6
27 | CCS(=O)(=O)N1CCc2cc(C(=O)NC)c(N(C)C)nc2CC1 | -141
28 | O=C(CCn1cccn1)NCC(c1cccs1)N1CCCC1 (stereo not drawn) | 7.02
29 | Cc1cc(Br)ccc1CNC(=O)C1(O)CCSCC1 | 8.88
30 | Cc1noc([C@@H]2CCO[C@@H]3CCN(Cc4nccs4)C[C@@H]32)n1 | -75.8
31 | Cc1nnc(C(C)N2CCN(Cc3ccc4c(c3)OCO4)CC2)o1 (stereo not drawn) | -11.6
32 | Cc1cccc(CN2CCCC2c2cccc(Nc3nccs3)n2)c1 (stereo not drawn) | 0.81
33 | COCC[C@]1(O)CCN(Cc2ccccn2)C[C@H]1C | -7.72
34 | COc1cccc2c(=O)n(Cc3cccnc3)cnc12 | -7.85
35 | CN1CCCCC12CCN(c1nncs1)CC2 | 6.89
36 | Cn1ccnc1CN1CCN(CC(O)c2cc(F)ccc2F)CC1 (stereo not drawn) | -13.8
37 | O=C(C1CCOCC1)N1CCOCC(Cc2ncccn2)C1 (stereo not drawn) | 1.38
38 | CC(NC(=O)Nc1nncs1)C(=O)NC1CCCC1 (stereo not drawn) | -5.36
39 | CSCC(CCO)NC(=O)c1cccc(C)c1Cl (stereo not drawn) | 16.8
40 | N#Cc1cccc(N2CCCC3(CNCCO3)C2)n1 (stereo not drawn) | 13.7
41 | Cc1cccn2cc(CN3CCC(N4CCN(C)C4=O)CC3)nc12 | 7.31
42 | Cc1nc(C)c(C)c(N2CCC(NCCOc3ccccc3)CC2)n1 | -1.45
43 | CN(C)c1cc(C2CCCN2C(=O)c2noc3c2CCCC3)ccn1 (stereo not drawn) | 9.13
44 | COCCC1(CO)CCCN(C(=O)c2cccnc2OC)C1 (stereo not drawn) | -47.8
45 | Cc1noc(C)c1C(=O)NCC(C)N1CCc2ccccc21 (stereo not drawn) | -17.2
46 | CN(C)c1ccc(C(=O)N2CCCC2c2cnn(C)c2)cn1 (stereo not drawn) | -1.83

Row | Structure (SMILES) | cytotoxicity at 10 µM [%]
47 | CCC1CN(Cc2nnc(C3CC3)o2)CCN1CCOC (stereo not drawn) | 3.13
48 | Nc1nc(N)c2c(n1)OC1(CCN(C(=O)CC3CCCNC3)CC1)C2 (stereo not drawn) | 5.03
49 | N#Cc1cccc(OCCN2CCCC2C(=O)NCC(F)(F)F)c1 (stereo not drawn) | -5.88
50 | Cc1cnc2cc(C3CCN(C(=O)c4ccncc4)CC3)[nH]c2n1 | -22.1
51 | Cc1nc(-c2cncnc2C2CCCNC2)no1 (stereo not drawn) | 6.88
52 | Cc1ccccc1CN(C)C(=O)c1ccoc1 | 2.2
53 | Cc1nccn1CCN(C)C(=O)c1cn(-c2ccccc2)nn1 | -0.651
54 | O=C(CN1CCCC(Cn2cncn2)C1)NCCc1cccs1 (stereo not drawn) | -17.6
55 | CNC(=O)c1cc(C)nc(C2(C)CCCN2c2cc(C)ncn2)n1 (stereo not drawn) | 2.15
56 | CC(C)N1CCN(C(=O)Nc2cnc3c(cnn3C(C)C)c2)CC1 | 6.23
57 | CC(C)c1ccc(C(C)NC(=O)N2CCC(n3cncn3)CC2)cc1 (stereo not drawn) | -6.18
58 | COc1cccc(CNCc2cccnc2-n2cccn2)c1OC | 2.86
59 | Cc1cccc2c1nc1n2[C@@H](CNC(=O)Cc2ccccc2)COC1 | -5.12
60 | CCN(C)S(=O)(=O)c1ccc(Cl)cc1C#N | -36.9
61 | CCC(O)Cn1nc(CCSC)nc1-c1ccc2c(c1)OCCO2 (stereo not drawn) | -0.268
62 | COc1ccccc1OC1CCN(c2ccncc2)CC1 | 3.33
63 | COCC1CN(C(=O)COc2ccccc2)Cc2cn(C)nc21 (stereo not drawn) | 0.55
64 | CN(CCc1ccccn1)C(=O)C1Cc2ccccc2CN1C (stereo not drawn) | 1.47
65 | Cc1oc(C(=O)O)cc1S(=O)(=O)Nc1cc(F)ccc1F | -7.66
66 | COc1ccccc1N1CCC(N2CCOCC(CO)C2)CC1 (stereo not drawn) | -6.85
67 | O=C(NCCCn1cccn1)N1CCCC1c1ccncc1 (stereo not drawn) | 21.5
68 | O=C(COc1ccccc1O)N1CCOC(C(F)(F)F)C1 (stereo not drawn) | -2.3
69 | COCc1ccc(C(=O)N2CCN(CC(C)O)CC2)cc1 (stereo not drawn) | 0.0264

Row | Structure (SMILES) | cytotoxicity at 10 µM [%]
70 | O=C(O)c1cccc(CN2CCCC(Cc3ccn[nH]3)C2)c1 (stereo not drawn) | 5.39
71 | Clc1cc(NCc2nccs2)nc2[nH]ccc12 | 6.58
72 | CN(C)CCCNC(=O)c1cc(Cl)ccc1Cl | -6.56
73 | CC(C)NC(=O)N1CC[C@H]2N(C)CC[C@@]2(C(=O)Nc2cccnc2)CC1 | -109
74 | CC(=O)N1N=C(Cc2ccccc2)OC1C(=O)NCC(=O)OC(C)(C)C (stereo not drawn) | 0.15
75 | CCOc1ccccc1-n1c(CNC)n[nH]c1=O | -2.98
76 | O=C(NCCNc1ncccn1)Nc1cc(C(F)(F)F)c[nH]c1=O | -4.69
77 | CC(C)Oc1cccc(CN(C)C(=O)Nc2cccn(C)c2=O)c1 | -6.13
78 | Cc1[nH]ccc1C(=O)N1CCCC(c2ccc(C(=O)O)cc2)C1 (stereo not drawn) | -0.591
79 | Cc1csc(N2CCN(CC(=O)Nc3c(C)n[nH]c3C)CC2C)n1 (stereo not drawn) | -14.4
80 | CC(C)c1noc(CN2CCC(C3CCCCCN3S(C)(=O)=O)CC2)n1 (stereo not drawn) | -2.71
81 | COCc1noc(C2(c3ccc(F)cc3)CCC2)n1 | 5.93
82 | COc1cccc(CC2CN(C(=O)c3ccnn3C)CCO2)c1 (stereo not drawn) | 0.769
83 | CC(NC(=O)NCc1cccnc1N1CCCCC1)c1nccs1 (stereo not drawn) | -7.95
84 | Fc1ccc(-c2nc(CNCCn3cccn3)cs2)cc1 | -11.2
85 | Cc1cnn(C2CCCN(C(=O)c3sccc3C#N)C2)c1 (stereo not drawn) | 0.736
86 | Cc1c(-c2c(-c3ccccc3)ncn2[C@H](CO)C(=O)O)cnn1C | 4.28
87 | CCC1c2ccsc2CCN1Cc1cc2c(cc1OC)OCCO2 (stereo not drawn) | 29.4
88 | O=C(c1ccnn1COc1ccc(Cl)cc1)N1CCOCC1 | -3.94
89 | CS(=O)(=O)N1CCC2(CC1)CC(CC(=O)N1CCCC1)c1ccccc12 (stereo not drawn) | -0.748
90 | COc1ccc(C)cc1CN1CCN(Cc2nccn2C)C(C)C1 (stereo not drawn) | 1.43
91 | Cc1ccc(-c2noc(Cn3nc(C(N)=O)ccc3=O)n2)cc1 | -1.6
92 | O=C(NCc1ccccc1F)Nc1ccn(CCN2CCOCC2)n1 | -7.85

Row | Structure (SMILES) | cytotoxicity at 10 µM [%]
93 | NC(=O)c1c(-c2ccc(Cl)cc2Cl)csc1NC(=O)CCCC(=O)O | 5.97
94 | COc1cccc([C@H]2CN(C(=O)c3cc(C)on3)C[C@@H]2N)c1 | 3.14
95 | CCC(=O)N1CCCC1c1nccnc1Nc1ncccn1 (stereo not drawn) | 3.58
96 | Cc1ccc(CNC(=O)c2cc(NC(=O)C3CC3)n(C)n2)o1 | 4.82
97 | CC(=O)N1CCC(c2cccc(NC3CCOCC3)n2)CC1 | 13.3
98 | COCC(=O)N1CCCN(Cc2c(C)nc3ccc(Cl)cn23)CC1 | 5.39
99 | O=C(C1CCC1)N1CCOc2cccc(F)c21 | 0.877
100 | Cc1cc(C(=O)Nc2cnn(CC(F)(F)F)c2)nc(N(C)C)n1 | -2.89
101 | CC(C)NC(=O)NC[C@H]1OC[C@@H](NCc2ccc(S(C)(=O)=O)cc2)[C@@H]1O | 6.7
102 | O=S1(=O)COCCN1CCCOc1ccc(F)cc1 | 3.57
103 | N#Cc1cccc(CN2CCN(Cc3cscn3)CC2)c1 | 1.16
104 | COc1cccc(CN2CCC(c3nnc(-c4cnc(C)cn4)o3)C2)c1 (stereo not drawn) | -10.4
105 | Cc1cc2ccccc2n1CCC(=O)NCCN(C)S(C)(=O)=O | 5.56
106 | CN1CCc2nc(C3CCCN(S(=O)(=O)c4ccccc4)C3)ncc2C1 (stereo not drawn) | 2.67
107 | Cc1cc(=O)n2c3c(cc(S(=O)(=O)NC4CC4)cc13)CCC2 | -32.3
108 | CC(NC(=O)N(C)Cc1ccc2c(c1)OCO2)c1nncn1C (stereo not drawn) | -1.31
109 | CCc1nccn1C1CCCN(C(=O)c2csc(COC)n2)C1 (stereo not drawn) | -8.11
110 | N[C@@H]1c2ccccc2C2(CCN(C(=O)c3ccc(=O)[nH]c3)CC2)[C@H]1O | 3.27
111 | Cc1cccc(C(=O)N2C[C@@H]3CC[C@H](Oc4cccc(F)c4)[C@@H]3C2)n1 | -14.7
112 | CCOc1ccc(C(=O)CCC(=O)NCc2csc(N)n2)cc1C | 7.34
113 | COc1ccc(CN2CCOC3(CCCN(c4nnc(C)o4)C3)C2)cc1 (stereo not drawn) | -23.6
